M1 ag: M1 muscarinic receptor agonists, primary screen, CHO-M1 cells, Fluo-4 calcium, agonist mode; B-score at 10 µM; actives 3% (n = 64,000); Fluo-4 calcium fluorescence; active compounds read high; Muscarinic acetylcholine receptor M1;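 active means fluorescence rise, raw or as B-score row- and column-corrected plate score, outside the 99.7% band of its plate's samples, either direction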
RORa activator: activators of orphan receptor RORA, primary screen, cell-based, luminescence. CHO-K1 Gal4-RORA LBD luciferase reporter; percent increase over mock-subtracted basal signal. actives 1.5% (n = 65,000). activation, % at 10 µM. Nuclear receptor ROR-alpha (Homo sapiens), P35398;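 active means activation above the mean of all tested compounds plus 3 SD, cut at about 49% in these data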
D1 mod: D1 CRE-luciferase signal change, two-sided – cell-based, HEK293 D1, dopamine EC30, D1 allosteric modulator project, primary screen; D(1A) dopamine receptor (Homo sapiens), P21728; dopamine EC30 potentiation; actives deviate in either direction; B-score at 10 µM; actives 5.9% (n = 58,000);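 active means luminescence count or its row- and column-corrected plate score outside the 99.7% band of the plate's sample wells, on either side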
M1 antagonist: antagonists of rat M1 muscarinic receptor. CHO-M1 cells, Fluo-4 calcium, ACh EC80 antagonist mode; active compounds read low. B-score at 10 µM. actives 3.4% (n = 64,000). AID 628, 2007;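 active means calcium fluorescence response, raw or row-and-column corrected B-score, differing from the plate sample mean either way at a set confidence level, mostly lower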
Target sequence (P08482 whole entry, looked up): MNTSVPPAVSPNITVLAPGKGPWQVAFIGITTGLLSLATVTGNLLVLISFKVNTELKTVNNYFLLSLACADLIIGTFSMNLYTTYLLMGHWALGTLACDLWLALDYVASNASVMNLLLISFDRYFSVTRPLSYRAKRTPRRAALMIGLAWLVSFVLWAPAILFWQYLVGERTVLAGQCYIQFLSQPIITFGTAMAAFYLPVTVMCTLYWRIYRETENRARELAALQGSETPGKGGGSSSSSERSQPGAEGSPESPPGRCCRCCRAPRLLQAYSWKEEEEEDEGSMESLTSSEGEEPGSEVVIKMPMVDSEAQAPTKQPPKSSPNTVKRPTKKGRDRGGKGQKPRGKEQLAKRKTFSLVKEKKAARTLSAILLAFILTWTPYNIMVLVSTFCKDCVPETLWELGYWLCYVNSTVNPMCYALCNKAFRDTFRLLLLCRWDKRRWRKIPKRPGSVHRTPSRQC
HePTP inhibitor: inhibitors of human HePTP phosphatase, primary screen, biochemical, absorbance, leukemia target | recombinant HePTP phosphatase activity, OD absorbance | actives 0.64% (n = 110,000) | Tyrosine-protein phosphatase non-receptor type 7 (Homo sapiens), P35236 | AID 521, 2006 | inhibition, % at 20 µM; in the data active means inhibition above about 50%
SF1 activator: activators of human SF-1, primary screen, cell-based, CHO-K1, Gal4-SF-1 LBD, luciferase luminescence. CHO-K1 Gal4-SF-1 LBD luciferase reporter; % increase over DMSO SF-1-specific signal. activation, % at 10 µM. AID 522, 2006. Steroidogenic factor 1 (Homo sapiens), Q13285. actives 1.9% (n = 65,000);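 active means activation above the mean activation of all tested compounds plus 3 SD, cut at about 50% in these data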
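Test system: transient Gal4-SF-1 LBD reporter, CHO-K1; Amount: 4,000 CHO-K1 cells per well; Doses: 10 µM only; Timing: compound exposure 20 h at 37 °C; Signal: luciferase light emission; Read-out basis: percent activation relative to DMSO median and mock-transfected background; Control set: DMSO negative control and −SF1 background wells; Replicates: one test per compound.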
Of the large screens only hits and unclear results are named; the others gave an inactive call. Compounds with a hit are over-represented: about 8.2% of the library has one in this group of screens.

CCCCCc1c(C)nc(N2CCc3ccccc32)[nH]c1=O	M1 antagonist 1.5
C/C(N)=C(/C#N)C(=O)COC(=O)c1cc(C)n(-c2ccc(F)cc2)c1C	RORa activator 67, SF1 activator 65
COC(=O)C1CCN(C(=O)COc2cc3sc(C)nc3c3sccc23)CC1	none
CC1(C)CC(=O)c2cnc(NC(=O)Cc3ccc(Cl)cc3)nc2C1	none
COc1nc(NS(=O)(=O)c2ccc(N)cc2)nc(N(C)C)n1	none (no result: M1 ag, RORa activator, D1 mod, M1 antagonist, SF1 activator)
COC(=O)c1cccc(C(=O)Nc2ccc(C)cc2)n1	SF1 activator 50
O=C(NC1CC1)c1cccc(Nc2ccc(-c3ccc4c(c3)OCCO4)nn2)c1	M1 ag 3.8
Cc1ccc(NC(=O)c2cc(C)on2)cc1	SF1 activator 60
COc1ccc(Nc2cccccc2=O)cc1	none (no result: RORa activator, SF1 activator)
Cc1cccc(N2CCN(C(=O)c3cn(C)c(=O)c4c3c3ccccc3n4C)CC2)c1C	none
CCOC(=O)c1ccc(NC(=O)c2nn(C)cc2Br)cc1	RORa activator 76
Nc1nc(N)c2sc3nc4c(cc3c2n1)CCC4	RORa activator 56, SF1 activator 57
CCOC(=O)c1csc(NC(=O)c2ccccc2)n1	RORa activator 79, SF1 activator 63
COc1ccc2c(c1OC)C(=O)N1c3ccccc3SC21 (stereo not given)	SF1 activator 72 (no result: D1 mod)
Cc1c(C(=O)NCC2CCCO2)oc2ccc(S(=O)(=O)N3CCCC3)cc12 (stereo not given)	none (no result: D1 mod)
CCn1c(CNc2cccc(Cl)c2)nnc1SCC(=O)OC1CCCCC1	none
CC(=O)N1CCc2cc(S(=O)(=O)NC3CCCc4ccccc43)ccc21 (stereo not given)	none (no result: D1 mod)
CN1CCN(c2nc(-c3ccncc3)nc3ccccc23)CC1	D1 mod -3.8
O=C(NC1=NC2CCCCC2N1)c1ccccc1 (stereo not given)	D1 mod -5.4
CCOC(=O)CNC(=O)c1ccc2c(c1)OCCO2	SF1 activator 53
CCOc1cc(/C=C2\SC(=S)N(CC(=O)OC)C2=O)ccc1O	none (no result: M1 ag, RORa activator, D1 mod, M1 antagonist, SF1 activator)
Cc1ccc2nc3sc(C(=O)N4CCOCC4)c(N)c3cc2c1	D1 mod -5.5
COc1ccc(/C=C/C2=NC(=C\N(C)C)/C(=O)O2)cc1	SF1 activator 50 (no result: D1 mod)
O=c1c(-c2ccc(F)cc2)coc2c3c(ccc12)OCCO3	SF1 activator 63
O=C1CCCCC1Oc1ccc2c3c(c(=O)oc2c1)CCC3 (stereo not given)	none (no result: M1 ag, RORa activator, D1 mod, M1 antagonist, SF1 activator)
O=C(NCc1ccco1)C1CCC(N2C(=O)c3ccccc3C2=O)CC1 (stereo not given)	none
COc1ccccc1NC(=O)CN(Cc1ccco1)C(=O)c1cccs1	none
O=C(Cc1ccc2cccnc2c1)c1ccc(O)cc1O	RORa activator 60
CSc1ccccc1NC(=O)C1CCCO1 (stereo not given)	none
O=C(COc1ccccc1[N+](=O)[O-])N/N=C/C(Br)=C/c1ccccc1	none (no result: M1 ag, RORa activator, D1 mod, M1 antagonist, SF1 activator)
O=C(CSc1nc2ccccc2o1)Nc1ncccn1	none (no result: M1 ag, RORa activator, D1 mod, M1 antagonist, SF1 activator)
O=C(Cc1cccs1)Nc1nc2ccccc2s1	RORa activator 58
CSc1cccc(NC(=O)Nc2ccccc2)c1	RORa activator 63, SF1 activator 50
O=C(c1nc2n(n1)C(c1ccc(Cl)cc1)C=C(c1ccccc1)N2)N1CCOCC1 (stereo not given)	M1 ag 46
CCn1cc(C(=O)NCC(=O)OC)c2cc(OC)c(OC)cc2c1=O	none
CC(=O)CCc1ccc2oc(C(=O)O)c(C)c2c1	none
CC(=O)c1cccc(NC(=O)c2cc(C(C)C)on2)c1	RORa activator 55, SF1 activator 74
Cc1ccc(-n2[nH]c(=O)c(/C=c3/c(C)c(C#N)c4nc5ccccc5n4c3=O)c2O)cc1C	HePTP inhibitor 102 (no result: M1 ag, RORa activator, D1 mod, M1 antagonist, SF1 activator)
CCSc1nnc(CNc2ccc(F)cc2)n1CC1CCCO1 (stereo not given)	none
CCn1c2c(c3cc(C4CCCCC4)ccc31)CCCC2O (stereo not given)	none (no result: M1 ag, RORa activator, D1 mod, M1 antagonist, SF1 activator)
CCCOc1ccc(N2C(=O)CC(SCCN)C2=O)cc1 (stereo not given)	none
Cc1cc(N2CCN(c3ccccc3)CC2)nc(-c2ccccc2)n1	none
O=C(Nc1cccc(Cl)c1)c1cnn2cccnc12	SF1 activator 105
O=C1NCCc2c1[nH]c1c(Cl)ccc(Cl)c21	M1 ag 28
CC(=O)Nc1ccc(C(=O)OCCC(C)C)cc1	RORa activator 51
Cn1c(C(=O)NCCc2c[nH]c3ccccc23)cc2sccc21	RORa activator 74, SF1 activator 79
CC(C)(C)c1ccc(C(=O)Nc2cnccn2)cc1	D1 mod -3.4
CCC(=O)Nc1ccc(NC(=O)c2ccccn2)cn1	RORa activator 65
CCOC(=O)c1ccc(NC(=O)c2nn(CC)cc2Br)cc1	none
CC1(C)Oc2ccc(NC(=O)C3COc4ccccc4O3)cc2O1 (stereo not given)	D1 mod -4.3
CCS/C(=N/Nc1ccc(C)cc1)C(C)=O	none (no result: M1 ag, RORa activator, D1 mod, M1 antagonist, SF1 activator)
COc1ccc(/C=C2\C(=O)N(c3ccc(S(N)(=O)=O)cc3)N=C2C)cc1Br	none (no result: M1 ag, RORa activator, D1 mod, M1 antagonist, SF1 activator)
CC1(C(=O)NC2CCCCCCC2)CCC(=O)N1Cc1ccco1 (stereo not given)	none
O=C1N=c2ccccc2=C1c1sc(=S)n(-c2ccc(C(=O)O)cc2)c1O	HePTP inhibitor 100 (no result: M1 ag, RORa activator, D1 mod, M1 antagonist, SF1 activator)
O=C1c2ccccc2C(=O)N1CCSc1nncs1	none
CN(C)c1ccc(NC(=O)CCCc2ccccc2)cc1	RORa activator 50
O=c1c(-c2ccc(F)cc2)coc2cc(O)ccc12	RORa activator 84, SF1 activator 63
CN(C)S(=O)(=O)n1cnc2ccccc21	none
COc1ccc(NC(=O)c2ccc(OC)c(OC)c2)cc1OC	none (no result: M1 ag, RORa activator, D1 mod, M1 antagonist, SF1 activator)
C=C(C)CSc1nnc(-c2cccc(S(=O)(=O)N(C)C)c2)n1-c1cc(OC)ccc1OC	none
CC(=O)Nc1ccccc1OCC(=O)c1ccc2c(c1)OCO2	RORa activator 65 (no result: D1 mod)
Cc1cccc(NCN2C(=O)C3CCCCC3C2=O)c1 (stereo not given)	none (no result: M1 ag, RORa activator, D1 mod, M1 antagonist, SF1 activator)
Nc1cc(N)nc(SCC(=O)N2CCCCC2)n1	none
CCN1CC=C2C(C1)C(c1ccc(Cl)s1)C(C#N)=C(N)C2(C#N)C#N (stereo not given)	M1 ag 261
O=c1[nH]c(SCc2ccccc2Cl)nc2c1CCC2	none
